Nine compounds from ChEMBL document CHEMBL4808167, “Design, Synthesis, and Evaluation of Small Molecule Gαq/11 Protein Inhibitors for the Treatment of Uveal Melanoma” (J Med Chem, 2021) can be followed below.

In data set [1] the target is T1, GNAQ/GNA11 (Homo sapiens) (UniProt P50148+P29992). Nature of the data set: Inhibition of Galphaq/11 (unknown origin) expressed in CHO cells coexpressing M1 receptor assessed as reduction in carbachol-induced IP1 accumulation at 10 uM preincubated for 1 hr followed by carbachol stimulation and measured after 1 hr by HTRF assay relative to control. The settings on record: time 2.0 hrs. The class given is cell-based. (In general: In TR-FRET formats the signal depends on donor and acceptor labels being close together.)

A short description of data set [2]: Antiproliferative activity against human 92.1 cells assessed as inhibition of cell growth after 72 hrs by CCK8 assay. The class given is functional, cell-based. The note with it: Homo sapiens, 921, 72 h. The gist of the method: (§1)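 92.1 or MP41 cells in RPMI-1640 with 10% FBS were seeded at 3 × 10³ cells/well. Exposed to serial concentrations for 72 h at 37 °C, 5% CO₂. CCK-8 added for 1−4 h, absorbance read at 450 nm. IC₅₀ from concentration−response curve fit, mean ± SD.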
(Formazan colour is commonly taken as a measure of viable cells.)

Data set [3] can be described thus: Antiproliferative activity against human MP41 cells assessed as inhibition of cell growth after 72 hrs by CCK8 assay. The class given is functional, cell-based. The settings on record: MP41, 72 h. An outline of the steps:
as §1

Data set [4] deals with T1, GNAQ/GNA11 (Homo sapiens). Nature of the data set: Binding affinity to Galphaq/11 (unknown origin) expressed in HEK293 cells cotransfected with AT1R/Galphaq-RLuc8/ Ggamma2-venus/Gbeta1 assessed as inhibition of Ang-II induced-BRET signal at 100 uM preincubated for 1 hr followed by Ang-II addition by BRET assay. The class given is cell-based. The gist of the method:
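HEK293 cells transiently transfected with AT₁R, Gαq-RLuc8, Gγ2-Venus and untagged Gβ1. Replated 24 h later, washed with HBS, starved 10 min, then pretreated with compound for 1 h at 37 °C. AngII added, followed by coelenterazine. BRET ratio taken as Venus emission (520−570 nm) over RLuc8 emission (370−480 nm). Mean ± SD, n = 3.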

Data set [5] deals with CHO. The data set can be described thus: Induction of morphological changes in chinese hamster CHO cells overexpressing M1 receptor at 10 to 20 uM after 2 hrs by light microscopic analysis. The class given is cell-based, Cricetulus griseus. The settings on record: dose 10-20 µM. The gist of the method:
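CHO-M₁ cells were treated with compound at 10 or 20 μM for 2 h, and changes in cell morphology were examined by microscopy.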

Data set [6] has as its system CHO. The data set can be described thus: Cytotoxicity against chinese hamster CHO cells overexpressing M1 receptor assessed as cell viability at 1.25 to 20 uM after 2 to 24 hrs by CCK8 assay. In kind it is cell-based, Cricetulus griseus. The settings on record: dose lower 1.25 µM, time lower 2 hrs, dose upper 20 µM, time upper 24 hrs. An outline of the steps:
(§2)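 CHO cells stably expressing the M₁ receptor were treated with a range of compound concentrations for 2 h or 24 h. Viability measured by CCK-8 and given as percentage. Mean ± SD of three independent experiments.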

Data set [7] deals with CHO. Nature of the data set: Cytotoxicity against chinese hamster CHO cells overexpressing M1 receptor assessed as cell viability at 5 uM after 2 hrs by CCK8 assay. The class given is cell-based, Cricetulus griseus. The gist of the method: as §2
For data set [8], the target named is T1, GNAQ/GNA11 (Homo sapiens). The data set can be described thus: Inhibition of Galphaq/11 (unknown origin) expressed in HEK293 cells cotransfected with AT1R assessed as inhibition of Ang-II induced calcium release at 100 uM preincubated for 30 mins followed by Ang-II addition by Fluo-4AM dye based fluorescence assay. In kind it is cell-based. The gist of the method: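 HEK293 cells transfected with AT₁R, washed in HBSS with 0.1% BSA and loaded with Fluo-4 AM for 1 h at 37 °C. Washed, then pretreated with compound at 100 μM for 30 min. AngII at varying concentrations added 20 s into the fluorescence recording. Mean ± SD, n = 3.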

For data set [9], the system named is 921. Nature of the data set: Inhibition of cell migration in human 921 cells at 15 uM incubated for 48 hrs by transwell migration assay. In kind it is functional, cell-based. An outline of the steps:
(§3)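 92.1 or MP41 cells (1 × 10⁴/well) seeded in serum-free medium in the upper transwell chamber, with 20% FBS medium below. Left overnight, then treated 48 h. Non-migrated cells swabbed off; cells on the lower side stained with crystal violet 30 min and counted by light microscopy (×40 for migration, ×100 for invasion). Mean ± SD, n = 3.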

Data set [10] deals with MP41. Nature of the data set: Inhibition of cell migration in human MP41 cells at 15 uM incubated for 48 hrs by transwell migration assay. The class given is functional, cell-based. The gist of the method: (§4)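 Transwell migration: 92.1 and MP41 cells (RPMI-1640, 10% FBS) seeded 1 × 10⁴/well in upper chamber in serum-free medium, 20% FBS medium below; overnight at 37 °C, then compound for 48 h. Non-migrated cells swabbed off; lower cells crystal violet-stained 30 min, counted by light microscopy. Mean SD of three independent experiments.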

Data set [11] concerns MP41. Nature of the data set: Inhibition of cell migration in human MP41 cells at 30 uM incubated for 48 hrs by Transwell migration assay. The class given is functional, cell-based. The gist of the method:
as §4

Data set [12] has as its system 921. Nature of the data set: Inhibition of cell invasion in human 921 cells at 5 to 15 uM incubated for 48 hrs by transwell assay. The class given is functional, cell-based. The settings on record: dose 5-15 µM. The gist of the method:
as §3

Data set [13] concerns MP41. The data set can be described thus: Inhibition of cell invasion in human MP41 cells at 5 to 15 uM incubated for 48 hrs by transwell assay. The settings on record: dose 5-15 µM. The class given is functional, cell-based. The gist of the method:
as §3

The nature of data set [14]: Antitumor activity against human MP41 cells xenografted in nude BALB/c mouse assessed as tumor growth inhibition at 10 mg/kg, ip administered for once daily for 21 days and measured every 3 days. In kind it is functional. The note with it: 504 h, time 21 day, read-out: TGI. An outline of the steps: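 MP41 tumours were passaged subcutaneously mouse-to-mouse in nude BALB/c mice (6−8 weeks, 20−25 g). Tertiary recipients randomized, n = 8/group, given 10 or 30 (mg/kg)/d ip or vehicle for 21 days. Tumour size (V = A × B² × π/6, caliper) and body weight taken every 3 days; tumours excised and weighed on day 22. TGI computed versus the vehicle group.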
In general terms: Xenograft models place foreign cells or tissue in a host animal.

Data set [15] has as its target T2, GNAQ/GNA11 (Homo sapiens, UniProt P50148+P29992).
T2 sequence (P50148 whole entry): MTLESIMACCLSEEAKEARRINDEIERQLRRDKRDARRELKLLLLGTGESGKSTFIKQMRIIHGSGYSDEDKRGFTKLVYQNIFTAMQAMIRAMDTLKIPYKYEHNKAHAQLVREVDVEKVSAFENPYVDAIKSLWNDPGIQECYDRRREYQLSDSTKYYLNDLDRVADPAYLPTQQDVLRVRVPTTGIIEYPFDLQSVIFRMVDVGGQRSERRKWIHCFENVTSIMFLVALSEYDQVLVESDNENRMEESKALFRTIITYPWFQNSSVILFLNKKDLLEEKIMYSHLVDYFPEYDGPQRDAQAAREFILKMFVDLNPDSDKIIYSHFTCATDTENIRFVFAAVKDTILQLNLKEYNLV
T2 sequence (P29992 whole entry): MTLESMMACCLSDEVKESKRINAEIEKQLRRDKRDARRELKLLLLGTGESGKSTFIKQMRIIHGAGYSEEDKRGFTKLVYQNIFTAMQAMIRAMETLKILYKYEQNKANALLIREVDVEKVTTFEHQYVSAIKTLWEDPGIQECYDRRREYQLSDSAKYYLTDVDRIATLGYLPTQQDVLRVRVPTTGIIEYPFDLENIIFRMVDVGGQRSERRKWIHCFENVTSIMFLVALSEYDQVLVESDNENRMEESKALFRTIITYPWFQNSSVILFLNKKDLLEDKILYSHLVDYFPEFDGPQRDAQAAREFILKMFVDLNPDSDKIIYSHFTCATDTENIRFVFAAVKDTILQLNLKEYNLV
Nature of the data set: Inhibition of Galphaq/11 (unknown origin) expressed in CHO cells coexpressing M1 receptor assessed as reduction in carbachol-induced IP1 accumulation preincubated for 1 hr followed by carbachol stimulation and measured after 1 hr by HTRF assay. The class given is cell-based.

For data set [16], the target named is T2, GNAQ/GNA11. Nature of the data set: Inhibition of Galphaq/11 (unknown origin). The class given is protein assay. The gist of the method: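 Carbachol-stimulated IP₁ accumulation in CHO cells stably expressing the M₁ receptor, read by HTRF. Cells (2 × 10⁴/well) in assay buffer with 0.2% BSA were preincubated with compound for 1 h at 37 °C. Carbachol (final 9 μM, ~EC₈₀) was then added with LiCl (final 20 mM) for 1 h at 37 °C plus 1 h at room temperature. Values are % inhibition at 10 μM or IC₅₀, three independent experiments.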

Each structure is given as a SMILES string. pIC50: −log10 of the molar value. Active and inactive are the calls of the source. No cut-off for these calls is given here. Starred links: 1 amine or outer side, 2 acyl side, 3 side chain; linkers in the order of their positions; H or OH if unused. Positions of bridges follow the written chain, without caps; N, C: chain ends. Non-standard residues stand in square brackets, D forms with d. Residues, ends and D or L forms follow the SMILES beside them. *: point of attachment. Leu(3R-OH,Nα-propionyl) = CCC(=O)N[C@H](C(=O)*)[C@H](O)C(C)C; X1 = CC(C)[C@@H](O[*:3])[C@H](N[*:1])C(=O)[*:2]; NMeT = CN[C@H](C(=O)O)[C@@H](C)O; dPhLac = O=C(O)[C@H](O)Cc1ccccc1; NMeA = CN[C@@H](C)C(=O)O; NMeDha = C=C(NC)C(=O)O

`N[C@H](CSSC[C@@H](N)C(=O)N1CCn2cc(-c3ccccc3)nc2[C@@H]1CC1CCCCC1)C(=O)N1CCn2cc(-c3ccccc3)nc2[C@@H]1CC1CCCCC1`: the inhibition in data set [1] is 25.8%. Also, the negative-log IC50 (pIC50) in data set [2] was 5.17; in data set [3] it was 4.98. For the same compound, in data set [4], the outcome was Active. For the same compound, the Activity result with CHO [5], with CHO [6] and in the data set with CHO [7] was “Toxic” each time. Also, the outcome in data set [8] was inactive. Also, the inhibition entry in the data set with 921 [9], with MP41 [10], with MP41 [11], in the data set on 921 [12] and with MP41 [13] was “Active” each time. For the same compound, the inhibition in vivo at 10 mg/kg in [14] turned out to be 35.9%.

As to `N[C@@H](Cc1ccc(O)cc1)C(=O)N1CCn2cc(-c3ccccc3)nc2[C@@H]1CC1CCCCC1`, the inhibition in data set [1] came to 34%. Moreover, the IC50 at GNAQ/GNA11 [15] amounted to 48.6 µM. The pIC50 in [2] was 4.97; in data set [3] it was 4.65.

Compound `C=C1C(=O)N[C@@H](C)C(=O)N(C)[C@@H](C)C(=O)N[C@@H]([C@H](OC(=O)[C@@H](NC(=O)CC)[C@H](O)C(C)C)C(C)C)C(=O)N(C)[C@@H]([C@@H](C)OC)C(=O)O[C@H](C(C)C)[C@H](NC(C)=O)C(=O)O[C@H](Cc2ccccc2)C(=O)N1C` (Ac-[X1][dPhLac][NMeDha]A[NMeA][X1](Leu(3R-OH,Nα-propionyl))[NMeT](Me); ester 1-C) registered a concentration for half-maximal inhibition (IC50) on GNAQ/GNA11 [16] of 0.032 µM.

In the case of `N[C@@H](CS)C(=O)N1CCn2cc(-c3ccccc3)nc2[C@@H]1CC1CCCCC1`, the inhibition in data set [1] stood at 32.6%. Besides, the values for the pIC50 in [2] and in data set [3] were 5.32 and 5.64, respectively. For the same compound, the result in data set [4] was Active. The outcome in data set [8] was inactive. Besides, the inhibition entry with 921 [9], in the data set on MP41 [10], with MP41 [11], with 921 [12] and in the data set with MP41 [13] was “Active” throughout.

For the compound `NC(=O)C[C@H](N)C(=O)N1CCn2cc(-c3ccccc3)nc2[C@@H]1CC1CCCCC1`, the inhibition in data set [1] was determined as 19.8%. Further, the negative logarithm of the IC50 (pIC50) in data set [2] and in data set [3] was under 4.00 each time.

As to `CC(C)[C@@H]1c2nc(-c3ccccc3)cn2CCN1C(=O)[C@@H](N)CCCCN`, in data set [1], the inhibition came out at 11.7%. In addition, the negative logarithm of the IC50 (pIC50) in data set [2] and in data set [3] was under 4.00 in each case.

For the compound `O=C(CCS)N1CCn2cc(-c3ccccc3)nc2[C@@H]1CC1CCCCC1`, in data set [1], the inhibition was found to be 19.8%. In addition, the results for the pIC50 in [2] and in data set [3] were 4.54 and under 4.00, respectively.

Consider `C[C@H](O)C(=O)N1CCn2cc(-c3ccccc3)nc2[C@@H]1CC1CCCCC1`, for which the inhibition in data set [1] was 22.5%. Further, the pIC50 is under 4.00 in data set [2] and 4.25 in [3].

Take `C[C@H]1c2nc(-c3ccccc3)cn2CCN1C(=O)[C@@H](N)CS`: the inhibition in [1] worked out at 24.4%. In addition, the negative logarithm of the IC50 (pIC50) in data set [2] and in [3] was under 4.00 each time.

One may read the inhibition as how much of the control response was suppressed. As usually defined, the pIC50 is the IC50 on a negative log10 scale, so that one unit is a factor of ten. What is called IC50 is the concentration that gives 50% inhibition.
